# Published values gathered from unrelated publications.
# Protocols differ between the studies behind these lines.
# PKN1: Serine/threonine-protein kinase N1 (PKN1, Homo sapiens, UniProt Q16512)
# PADI4: Protein-arginine deiminase type-4 (PADI4, Homo sapiens, UniProt Q9UM07)
# CA9: Carbonic anhydrase 9 (CA9, Homo sapiens, UniProt Q16790)
# HRH1: Histamine H1 receptor (HRH1, Homo sapiens, UniProt P35367)
# MAOB: Amine oxidase [flavin-containing] B (MAOB, Homo sapiens, UniProt P27338)
Compound,target,assay,system,conditions,quantity,value
CCC(=O)N1CCN(c2ccc(-n3c(=O)ccc4cnc5ccc(-c6cnc7ccccc7c6)cc5c43)cc2C(F)(F)F)CC1,PKN1,"enzyme activity, inhibitor",,1 µM,activity vs control,97%
CC(C)(C)n1nnc([C@H](CCCNC(=N)CCl)NC(=O)c2ccccc2C(=O)O)n1,PADI4,"enzyme activity, inhibitor",,,kinact/KI,423 M⁻¹ s⁻¹
CCOC(=O)C1CSc2[nH]c(=O)sc2C1c1cn(-c2ccccc2)nc1-c1ccc(OC)cc1 (centres unmarked),CA9,"enzyme activity, inhibitor",,10 nM,inhibition,21.5%
C=CC(=O)Nc1cc(N2CCN(CC)CC2)ccc1Nc1cc(N(C)C(=O)Nc2c(Cl)c(OC)cc(OC)c2Cl)ncn1,PKN1,"enzyme activity, inhibitor",,1 µM,activity vs control,103%
CCC(=O)NCC[C@@H]1CCc2cc(O)c3c(c21)CCO3,"Sulfotransferase 1A1 (SULT1A1, Homo sapiens, UniProt P50225)","enzyme activity, substrate",,pH 7,Km,19.2 µM
CC#CC(=O)Nc1cc2c(Nc3ccc(F)c(Cl)c3)ncnc2cn1,PKN1,"enzyme activity, inhibitor",,1 µM,activity vs control,81%
N=C(CCl)NCCC[C@H](NC(=O)c1ccc(-c2ccccc2)cc1)c1nn[nH]n1,PADI4,"enzyme activity, inhibitor",,,kinact/KI,398 M⁻¹ s⁻¹
Nc1ncnc2c1ncn2[C@@H]1O[C@H](COP(=O)(O)OP(=O)(O)O)[C@@H](O)[C@H]1O,"Katanin p60 ATPase-containing subunit A1 (Homo sapiens, UniProt O75449, D210C)","thermal stability, DSF",,1 mM,ΔTm,4.5 to 4.8 °C
N#CC1CSc2[nH]c(=O)sc2C1c1cn(-c2ccccc2)nc1-c1ccc(Br)cc1 (centres unmarked),CA9,"enzyme activity, inhibitor",,10 µM,inhibition,88.5%
CN1CCC(=C(c2ccccc2)c2ccccc2)CC1,HRH1,binding,,,kon,2e+06 M⁻¹ s⁻¹
CCOC(=O)C1CSc2[nH]c(=O)sc2C1c1cn(-c2ccccc2)nc1-c1ccc(Br)cc1 (centres unmarked),CA9,"enzyme activity, inhibitor",,10 µM,inhibition,80.5%
O=C(Nc1ccc([N+](=O)[O-])cc1Cl)c1ccc(Cl)cc1,MAOB,"enzyme activity, inhibitor",,"1 µM, 20 min",inhibition,25%
N=C(N)NCCC[C@H](NC(=O)[C@H](CC(=O)O)NC(=O)[C@H](Cc1c[nH]c2ccccc12)NC(=O)[C@H](CCCNC(=N)N)NC(=O)[C@@H](N)Cc1ccccc1)C(=O)N[C@@H](Cc1ccccc1)C(=O)NCC(=O)O,"Melanocortin receptor 5 (Mus musculus, UniProt P41149)","cAMP, agonist",HEK293,,Emax,90%
O=[N+]([O-])c1ccc(O[C@H]2O[C@H](CO)[C@@H](O)[C@H](O)[C@@H]2O)cc1,"Beta-mannosidase (Bacteroides thetaiotaomicron, UniProt Q8AAK6)","enzyme activity, substrate, absorbance",,pH 5.6,Km,390 µM
C=CCn1c(=O)c2cnc(Nc3ccc(N4CCN(C)CC4)cc3)nc2n1-c1cccc(C(C)(C)O)n1,PKN1,"enzyme activity, inhibitor",,1 µM,activity vs control,60%
Cc1ccc(C(=O)Nc2ccc([N+](=O)[O-])cc2C(F)(F)F)cc1,MAOB,"enzyme activity, inhibitor",,"1 µM, 20 min",inhibition,69%
CC(C)(C)n1nnc([C@H](CCCNC(=N)CF)NC(=O)c2ccccc2)n1,PADI4,"enzyme activity, inhibitor",,,kinact/KI,4.33 M⁻¹ s⁻¹
CN1CCN(C2c3ccccc3C=Cc3ccccc32)CC1,HRH1,binding,,,kon,117000 M⁻¹ s⁻¹
Cc1ccc(-c2nn(-c3ccccc3)cc2C2c3sc(=O)[nH]c3SC3C(=O)N(c4ccccc4)C(=O)C32)cc1 (centres unmarked),CA9,"enzyme activity, inhibitor",,10 nM,inhibition,17.8%
CN1CCC(C2c3ccccc3C=Cc3ccccc32)CC1,HRH1,binding,,,kon,667000 M⁻¹ s⁻¹
Cc1cc(N)ccc1NC(=O)c1ccccc1,MAOB,"enzyme activity, inhibitor",,"1 µM, 20 min",inhibition,-2%
CCOC(=O)C1CSc2[nH]c(=O)sc2C1c1cn(-c2ccccc2)nc1-c1ccccc1 (centres unmarked),CA9,"enzyme activity, inhibitor",,0.1 µM,inhibition,29%
CN1CCN(C2c3ccccc3CCc3ccccc32)CC1,HRH1,binding,,,kon,567000 M⁻¹ s⁻¹
N#Cc1ccc(NC(=O)c2ccccc2O)cc1,MAOB,"enzyme activity, inhibitor",,"1 µM, 20 min",inhibition,32%
CN1CCC(C2c3ccccc3CCc3ccccc32)CC1,HRH1,binding,,,kon,717000 M⁻¹ s⁻¹
CCOc1ccc(C(=O)Nc2ccc([N+](=O)[O-])cc2C(F)(F)F)cc1OCC,MAOB,"enzyme activity, inhibitor",,"1 µM, 20 min",inhibition,62%
CC(C)(C)n1nnc([C@H](CCCNC(=N)CCl)NC(=O)c2ccc(-c3ccccc3)cc2)n1,PADI4,"enzyme activity, inhibitor",,,kinact/KI,102 M⁻¹ s⁻¹
CN1CCC(=C2c3ccccc3CCc3ccccc32)CC1,HRH1,binding,,,kon,1.33e+06 M⁻¹ s⁻¹
O=C1NC(=S)C(=Cc2cn(-c3ccccc3)nc2-c2ccc(Br)cc2)S1,CA9,"enzyme activity, inhibitor",,0.1 µM,inhibition,33.5%
O=C(Nc1ccccn1)c1ccc(Cl)cc1,MAOB,"enzyme activity, inhibitor",,"1 µM, 20 min",inhibition,11%
CCOC(=O)C1CSc2[nH]c(=O)sc2C1c1cn(-c2ccccc2)nc1-c1ccc(Cl)cc1 (centres unmarked),CA9,"enzyme activity, inhibitor",,0.1 µM,inhibition,36%
O=C(c1ccc(Cl)cc1)N(Cc1ccccc1)C1CCCCC1,"Muscarinic acetylcholine receptor M4 (CHRM4, Homo sapiens, UniProt P08173)",cell-free assay,,10 µM,inhibition,7.1%
C[C@@H]1CN(CC(=O)Nc2ccc3c(c2)Cc2cccc(-c4cc(=O)cc(N5CCOCC5)o4)c2S3)C[C@H](C)O1,PKN1,"enzyme activity, inhibitor",,1 µM,activity vs control,79%
O=C(Nc1ccccc1)c1cc(Cl)ccc1O,MAOB,"enzyme activity, inhibitor",,"1 µM, 20 min",inhibition,44%
CN(C)CCOc1ccc(-c2nc(-c3ccncc3)c(-c3ccc4c(c3)CC/C4=N\O)[nH]2)cc1,PKN1,"enzyme activity, inhibitor",,1 µM,activity vs control,95%
Cc1cccnc1C(=O)Nc1ccc(N2C(=O)c3ccccc3C2=O)c(Cl)c1,"Metabotropic glutamate receptor 1 (GRM1, Homo sapiens, UniProt Q13255)","calcium signal, positive allosteric modulator",T-REx-293,,Emax,91%
CCOC(=O)C1CSc2[nH]c(=O)sc2C1c1cn(-c2ccccc2)nc1-c1ccc(C)cc1 (centres unmarked),CA9,"enzyme activity, inhibitor",,1 µM,inhibition,61.4%
CC(C)(C)n1nnc([C@H](CCCNC(=N)CF)NC(=O)c2ccc(-c3ccccc3)cc2)n1,PADI4,"enzyme activity, inhibitor",,,kinact/KI,20.8 M⁻¹ s⁻¹
Cc1ccc2c(=O)c3ccccc3n(CCCN)c2c1C.O=C(O)/C=C\C(=O)O,PKN1,"enzyme activity, inhibitor",,1 µM,activity vs control,64%
COc1cc(NC(C)=O)c(Cl)cc1C(=O)Nc1nccs1,"Endothelin receptor type B (EDNRB, Homo sapiens, UniProt P24530)",cell-free assay,,10 µM,inhibition,-13.1%
N=C(CCl)NCCC[C@H](NC(=O)c1ccccc1)c1nn[nH]n1,PADI4,"enzyme activity, inhibitor",,,kinact/KI,287 M⁻¹ s⁻¹
CCOc1ccc(C(=O)Nc2ccc(Br)cc2)cc1OCC,MAOB,"enzyme activity, inhibitor",,"1 µM, 20 min",inhibition,13%
CN(C)CCOC1c2ccccc2C=Cc2ccccc21,HRH1,binding,,,koff,0.00015 s⁻¹
COc1cc2ncn(-c3cc(OCc4ccccc4C(F)(F)F)c(C(N)=O)s3)c2cc1OC,PKN1,"enzyme activity, inhibitor",,1 µM,activity vs control,56%
